In the library only some 1.8% were active in any assay of this set; here they are far more common.
Rev-RRE block = inhibitors of HIV-1 Rev-RRE RNA interaction; AID 704; P05866; Rev peptide-RRE RNA binding, FRET; inhibition, % at 8 µM; 97,000 tested, 0.79% active;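 active = inhibition above the screen-wide mean plus 3 SD, cut at about 35% in these data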;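 note: 0% = median DMSO wells and 100% = median Neomycin B control wells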
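Test system: Cy5-tagged RRE RNA duplex with fluorescein-tagged Rev peptide | Read-out: % inhibition of FRET ratio versus controls | Probe or stimulus: Labelled Rev peptide | Incubation: 5 min RNA-compound premix plus 15 min binding step, 25 °C | Technique: FRET fluorescence readout | Benchmarks: DMSO low control, neomycin B high control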
LYP act = LYP (human) phosphatase activation; Q9Y2R2; recombinant LYP, DiFMUP fluorescence; 0 = plate median, 100 = signal doubled; activation, % at 2 µM; 96,000 tested, 0.11% active; AID 697;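 active = activation at 2 µM above a set limit, the mean plus 5 SD, cut at about 37% in these data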
PTPN22 inh 2 = LYP (human) phosphatase inhibition; AID 640; recombinant LYP catalytic domain, DiFMUP fluorescence; 96,000 tested, 0.21% active; inhibition, % at 2 µM; Q9Y2R2;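 active = inhibition at 2 µM at or above a set limit, the screen mean plus 3 SD, cut at about 24% in these data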;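 note: 0% = DMSO with enzyme and 100% = enzyme fully blocked by orthovanadate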
FAK blocker = inhibitors of human focal adhesion kinase. inhibition, %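 (tested at 7 µM)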. biochemical FAK kinase activity assay. AID 727. 97,000 tested, 0.84% active; in the data active = inhibition above about 19%;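 note: 0% = DMSO and 100% = reference compound high control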
LYP act confirm = confirmation of human LYP phosphatase activators; shares compounds with LYP act; Recombinant LYP, DIFMUP fluorescence, activation; zero set by plate's median compound well; AID 1031; activation, % at 2 µM; 100 tested, under 10 active; call rule not given here
Starred values were filed as active, the others as inactive; [ ] = remark or other dose.

SMILES	Rev-RRE block	LYP act	PTPN22 inh 2	FAK blocker	others
COc1ccc(/C=C/c2nc3sc4c(c3c(=O)o2)CCC4)cc1	2	-8	10	-2
Cc1c(CCO)c(=O)[nH]n1C(=O)c1ccc(F)cc1	3	7	-4	-2
O=C(COC(=O)c1cccc(C(=O)OCC(=O)c2ccc(Br)cc2)n1)c1ccc(Br)cc1	3	41*	-47	1	LYP act confirm=-10
CCC(C(=O)NC1CCCC1)N(Cc1ccc2c(c1)OCO2)C(=O)c1snc(C(N)=O)c1N (centres undefined)	6	1	-2	9
O=C(Nc1ccc(-n2nncc2-c2ccco2)cc1)c1cccc(F)c1	7	-2	0	-3
O=C(c1ccc2c(c1)OCO2)[C@@H]1[C@@H]2C(=O)N(C3CCCCC3)C(=O)[C@@H]2C2c3ccccc3C=CN21 (some centres undefined)	8	-8	6	9
COc1ncnc2c1cnn2-c1ccccc1	2	38*	-38	-1	LYP act confirm=1
COC(=O)C1=C(C)NC(=O)CC1c1cc(Br)ccc1F (centres undefined)	-2	38*	-43	3	LYP act confirm=-3
Cc1ccc(C)c(NC(=O)CCC(=O)NNC(=O)c2cccc([N+](=O)[O-])c2)c1	2	-1	5	-7
CC(=O)OC(C(=O)Nc1ccccc1C)C(OC(C)=O)C(OC(C)=O)C(OC(C)=O)C(=O)Nc1ccccc1C (centres undefined)	7	-5	6	2
CCOCc1nnc(NC(=O)CSCc2ccccc2)s1	2	42*	-41	-4	LYP act confirm=-1
CCN(CC)c1ccc2cc(-c3nc4ccccc4n3C)c(=O)oc2c1	132*[fluorescence artefact?]	-6	5	-3
CCNC(=S)N(Cc1ccc(OC)cc1)C1CC(=O)N(c2ccc(OCC)cc2)C1=O (centres undefined)	4	1	4	-3
Cc1ccc(-c2nn(CC(=O)NCc3cc(-c4nn(C)c(=O)c5ccccc45)ccc3C)c(=O)c3ccccc23)cc1	5	-24	25*	0
CC(=O)C1=C(c2ccccc2)NC(=O)NC1c1ccccc1OCC(=O)NCc1ccccc1 (centres undefined)	14	3	-1	0
COc1ccc2nc(C)cc(SCC(=O)O)c2c1	8	-11	10	7
N#CC(C#N)=c1ccc2c(c1)NC1(CCCCC1)N=2	-80	-6	5	-5
C=CCNC(=S)NNC(=O)c1cccn(Cc2ccc(Cl)c(Cl)c2)c1=O	-5	-25	28*	-4
CCC(SC1=N/C(=C/c2ccccc2OC)C(=O)N1c1ccccc1)C(=O)Nc1cc(C)on1 (centres undefined)	1	-1	5	-9
CC1=CC(C#N)(C#N)C(C#N)(C#N)C(c2ccccc2)N1 (centres undefined)	52*	-2	4	4
CCOc1ccccc1C1C(C#N)=C(N)SC(N)=C1C#N	37*	-3	2	-3
CCOC(=O)c1cccc(C(=O)OCC)n1	4	-6	7	2
O=C(O)CC(C(=O)O)N1C(=O)/C(=C/c2ccc(-c3nc4ccccc4s3)o2)SC1=S (centres undefined)	52*	-3	7	-1
CC(=O)Nc1ccc(S(=O)(=O)N2CCSC2c2ccc(Cl)cc2)cc1 (centres undefined)	14	38*	-40	0	LYP act confirm=5
COC(=O)c1ccc(C)c(NS(=O)(=O)c2ccc3c(c2)OCCO3)c1	2	42*	-38	-4	LYP act confirm=-1
SMILES	Rev-RRE block	LYP act	PTPN22 inh 2	FAK blocker	others
O=C1NC(=S)N/C1=C/c1cccc([N+](=O)[O-])c1O	69*	8	-11	3
O=C(Nc1ccc2c(c1)C(=O)N(CC1CCCO1)C2=O)c1ccc(Cl)c(Cl)c1 (centres undefined)	17	37*	-33	2	LYP act confirm=1
Cc1cc(N2CCOCC2)nc2ccc(NC(=O)CCC(=O)N3CCCCC3)cc12	3	38*	-42	3	LYP act confirm=-1
Cc1occc1-c1nnc(SCC(=O)Nc2nc3ccccc3s2)o1	0	6	-3	3
COc1cccc(C2=CC(c3ccc(C)cc3)n3ncnc3N2)c1 (centres undefined)	49*	-1	-2	5
Fc1cccc(Cl)c1CNCc1ccccc1Cl	-2	8	-4	-4
CCC(=O)c1ccc(N2CCN(C(=O)Cc3ccccc3)CC2)c(F)c1	6	41*	-41	3	LYP act confirm=4
CCNC(=O)n1nccc1C(C)Oc1cccc(C(F)(F)F)c1 (centres undefined)	13	-8	11	-1
CCN(CC)c1ccc2cc(-c3nnc(-c4ccc(Br)cc4)o3)c(=O)oc2c1	140*[fluorescence artefact?]	-19	19	2
Cc1noc(/C=C/c2ccc(-c3ccccc3Cl)o2)c1[N+](=O)[O-]	103*[fluorescence artefact?]	3	-6	2
CN(C)c1ccc(/C=N/N=C2/NC(=O)/C(=C/c3ccc([N+](=O)[O-])cc3)S2)cc1	35	-23	25*	4
CCn1c(O)c(/C=C2\C=Nc3ccccc32)sc1=Nc1ccc(C)cc1	7	8	-2	1
Cc1ccc(-c2nc(CCN3C(=O)c4ccccc4C3=O)cs2)cc1	10	48*	-44	0	LYP act confirm=5
O=C(CCCn1c(=O)[nH]c2cc(Cl)ccc2c1=O)NCCC1=CCCCC1	7	-1	5	-3
NC(=O)c1sc2nc3c(c(-c4ccc(Cl)cc4)c2c1N)CCCC3	10	-7	5	-4
Cc1cc(-c2nnc3n2N=C(c2ccc(-c4ccccc4)cc2)CS3)n[nH]1	17	-3	1	-2
COc1cccc(Nc2ncccc2C(=O)NCc2ccccc2)c1	52*	6	-10	3
COn1cnnc1-c1ccccc1	41*	2	-3	1
COc1ccccc1NC(=O)CN1CCN(C(=O)c2ccco2)CC1	-2	37*	-38	-1	LYP act confirm=0
Cc1c(CN(C)C)c2c(n1C)C(=O)c1ccc(Br)cc1-2	-1	4	-6	-5
CCOc1ccc(C(=O)C2CCN(C(=O)c3ccccc3C(=O)O)CC2)cc1	6	-2	4	-6
CC(=O)Nc1sc2c(c1C(N)=O)CCCC2	7	45*	-42	16	LYP act confirm=10
O=C1NC(=S)SC1=C1CCCC1	11	1	1	0
Cc1cc2c(c(=O)o1)C1(C(=O)N(CC(=O)O)c3ccccc31)C(C#N)=C(N)O2 (centres undefined)	49*	0	-2	1
O=C(COc1ccc(Br)cc1CO)Nc1ccccc1F	0	38*	-45	5	LYP act confirm=-2
O=C(O)CCN1C(=O)/C(=C/c2ccc(-c3nc4ccccc4s3)o2)SC1=S	34	-22	24*	2
CCn1cc(-c2nnnn2-c2ccc(Cl)cc2)c(=O)c2ccccc21	6	7	-4	-2
COC(=O)c1ccc2c(=O)sc(N3CCC(C(N)=O)CC3)nc2c1	17	39*	-40	2	LYP act confirm=0
COc1ccc(OC)c2c1C(=O)c1ccccc1C2=O	75*[fluorescence artefact?]	-3	6	1

From PubChem BioAssay
